From ChEMBL document CHEMBL4364279, “Design, synthesis, in-silico and biological evaluation of novel chalcone-O-carbamate derivatives as multifunctional agents for the treatment of Alzheimer's disease” (Eur J Med Chem, 2019)
The source made the active and inactive calls. The calls are words filed in the database; no cut-off is given here.

Experiments:
[1] = target: Acetylcholinesterase (AChE) (Electrophorus electricus, UniProt O42275); assay: Inhibition of electric eel AChE at 25 uM using acetylthiocholine iodide as substrate incubated for 15 mins by Ellman's method relative to control; conditions: electric eel acetylcholinesterase (isolated enzyme), probe acetylthiocholine iodide
Cholinesterase = Cholinesterase (Equus caballus, UniProt P81908); assay: Inhibition of equine serum BuChE using S-butyrylthiocholine iodide as susbtrate preincubated for 6 mins followed by substrate addition measured up to 3 mins by Ellman's method
[2] = Antioxidant activity assessed as trolox equivalents of AAPH radical scavenging activity preincubated for 15 mins followed by AAPH addition and measured every minute for 90 mins by ORAC-FL assay; format: functional
[3] = target: T1, Amine oxidase [flavin-containing] B (Homo sapiens, UniProt P27338); assay: biochemical; format: cell-based
T1 sequence (P27338 whole entry): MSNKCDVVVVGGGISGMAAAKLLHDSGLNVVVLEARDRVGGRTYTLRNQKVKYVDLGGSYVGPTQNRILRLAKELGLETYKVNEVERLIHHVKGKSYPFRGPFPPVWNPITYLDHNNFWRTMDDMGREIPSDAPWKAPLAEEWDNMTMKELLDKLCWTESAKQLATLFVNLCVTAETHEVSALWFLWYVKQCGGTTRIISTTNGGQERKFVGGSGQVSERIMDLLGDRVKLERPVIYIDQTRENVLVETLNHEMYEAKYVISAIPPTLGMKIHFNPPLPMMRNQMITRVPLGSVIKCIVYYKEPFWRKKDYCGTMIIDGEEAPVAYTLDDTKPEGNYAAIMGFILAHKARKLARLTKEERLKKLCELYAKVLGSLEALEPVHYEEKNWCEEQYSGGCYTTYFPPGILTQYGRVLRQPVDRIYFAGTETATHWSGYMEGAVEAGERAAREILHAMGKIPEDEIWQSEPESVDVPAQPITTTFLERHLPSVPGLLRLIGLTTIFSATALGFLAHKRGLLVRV

[4] = target: T2, Amine oxidase [flavin-containing] A (Homo sapiens, UniProt P21397); assay: Inhibition of recombinant human MAO-A expressed in baculovirus infected BTI insect cells at 12.5 uM using kynuramine as substrate measured after 30 mins by fluorescence based assay relative to control; conditions: 0.5 h
T2 sequence (P21397 whole entry): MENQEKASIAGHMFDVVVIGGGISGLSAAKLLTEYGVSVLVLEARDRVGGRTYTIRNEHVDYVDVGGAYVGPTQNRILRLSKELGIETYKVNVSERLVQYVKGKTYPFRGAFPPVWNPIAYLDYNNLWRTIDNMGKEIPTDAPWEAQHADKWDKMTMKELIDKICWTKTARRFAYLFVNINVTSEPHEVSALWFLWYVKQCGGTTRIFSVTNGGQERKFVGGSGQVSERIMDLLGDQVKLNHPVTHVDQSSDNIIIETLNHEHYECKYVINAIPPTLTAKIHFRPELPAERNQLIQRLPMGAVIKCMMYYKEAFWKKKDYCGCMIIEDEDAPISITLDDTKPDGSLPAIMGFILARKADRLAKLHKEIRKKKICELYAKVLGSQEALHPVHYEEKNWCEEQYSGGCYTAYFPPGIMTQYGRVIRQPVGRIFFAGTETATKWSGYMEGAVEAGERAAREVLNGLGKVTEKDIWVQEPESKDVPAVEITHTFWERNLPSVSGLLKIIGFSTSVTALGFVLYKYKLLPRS

[5] = Inhibition of Cu2+-induced amyloid beta (1 to 42 residues) (unknown origin) aggregation at 25 uM after 24 hrs by thioflavin-T based fluorescence assay relative to control
Outline: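 Aβ1-42 (25 µM) and Cu2+ (25 µM) incubated at 37 °C for 24 h with or without compound (25 µM). ThT (5 µM in 50 mM glycine-NaOH, pH 8.5) then added; fluorescence read at ex 446/em 490 nm. Inhibition = (1−IFi/IFc)×100 after background subtraction. Three independent experiments.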

[6] = Disaggregation of Cu2+ induced preformed fibrils of amyloid beta (1 to 42) (unknown origin) at 25 uM preincubated with Cu2+ for 24 hrs followed by compound addition and measured after 24 hrs by thioflavin-T based fluorescence assay relative to control
Outline: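 Aβ1-42 (25 µM) and Cu2+ (25 µM) preincubated at 37 °C for 24 h, then compound (25 µM) added and incubated a further 24 h at 37 °C. ThT (5 µM in 50 mM glycine-NaOH, pH 8.5) added; fluorescence at ex 446/em 490 nm, background subtracted, % vs no-compound control. Three independent experiments.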

[7] = target: Cholinesterase (Equus caballus) (UniProt P81908); assay: Reversible inhibition of equine serum BuChE assessed as enzyme activity at 0.1 times IC50 using butyrylthiocholine iodide as substrate by Ellman's method relative to control; parameters: scale not given: the % may be the effect or the level left
Outline: (§1)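 Reversibility tested by recovery of equine serum BuChE activity after dilution of inhibitor, with activity monitored over time up to 240 min by the Ellman method (DTNB read at 412 nm). Activity expressed relative to untreated control. Three independent experiments.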

[8] = target: Cholinesterase (Equus caballus) (UniProt P81908); assay: Reversible inhibition of equine serum BuChE assessed as enzyme activity at 0.1 times IC50 using butyrylthiocholine iodide as substrate measured at 120 mins by Ellman's method relative to control; parameters: scale not given: the % may be the effect or the level left; outline: as §1
[9] = target: Cholinesterase (Equus caballus) (UniProt P81908); assay: Reversible inhibition of equine serum BuChE assessed as enzyme activity at IC50 using butyrylthiocholine iodide as substrate by Ellman's method relative to control; parameters: scale not given: the % may be the effect or the level left
[10] = target: Amyloid-beta precursor protein (Homo sapiens) (UniProt P05067); assay: Inhibition of self-induced amyloid beta (1 to 42) (unknown origin) aggregation at 25 uM after 24 hrs by thioflavin-T based fluorescence assay relative to control
[11] = Metal chelating activity of the compound assessed as formation of Fe2+-compound complex at 37.5 uM after 30 mins by UV-vis absorption spectra analysis
Outline: (§2)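 Metal binding examined by plate-reader absorbance scan using CuCl2, ZnCl2, AlCl3, FeSO4, CuCl and Fe(NO3)3 as metal sources.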

[12] = Metal chelating activity of the compound assessed as formation of Zn2+-compound complex at 37.5 uM after 30 mins by UV-vis absorption spectra analysis; outline: as §2
[13] = Metal chelating activity of the compound assessed as formation of Cu2+-compound complex at 37.5 uM after 30 mins by UV-vis absorption spectra analysis; outline: as §2
PC-12 [14] = assay: Neuroprotective activity against H2O2-induced cell death in rat PC12 cells assessed as cell viability at 10 uM pretreated for 2 hrs followed by H2O2 addition measured after 30 mins by MTT assay (reference value: 49.6%); format: functional; conditions: read-out: Activity
PC-12 [15] = assay: Neuroprotective activity against H2O2-induced cell death in rat PC12 cells assessed as cell viability at 1 uM pretreated for 2 hrs followed by H2O2 addition measured after 30 mins by MTT assay (reference value: 49.6%); format: functional; conditions: read-out: Activity
[16] = Metal chelating activity of the compound assessed as formation of Al3+-compound complex at 37.5 uM after 30 mins by UV-vis absorption spectra analysis; outline: as §2
in vitro = conditions: PAMPA, pH 7.4
Mus musculus [17] = assay: Effect on total arm entries in Kunming mouse model of scopolamine-induced cognitive impairment in at 6 mg/kg, ig pretreated for 30 min followed by scopolamine challenge and measured after 30 mins by Y-maze test; format: ADME, organism-based; conditions: in vivo, po, 0.5 h
Mus musculus [18] = assay: Reversal of scopolamine-induced memory cognitive memory impairment in Kunming mouse assessed as change in spontaneous alteration behavior at 6 mg/kg, ig pretreated for 30 mins followed by scopolamine challenge and after 30 mins by Y-maze test (reference value: 45.6%); format: functional
[19] = target: Cholinesterase (Equus caballus) (UniProt P81908); assay: Inhibition of equine serum BuChE at 25 uM using S-butyrylthiocholine iodide as susbtrate preincubated for 6 mins followed by substrate addition measured up to 3 mins by Ellman's method

Cholinesterase, sequence (P81908 whole entry): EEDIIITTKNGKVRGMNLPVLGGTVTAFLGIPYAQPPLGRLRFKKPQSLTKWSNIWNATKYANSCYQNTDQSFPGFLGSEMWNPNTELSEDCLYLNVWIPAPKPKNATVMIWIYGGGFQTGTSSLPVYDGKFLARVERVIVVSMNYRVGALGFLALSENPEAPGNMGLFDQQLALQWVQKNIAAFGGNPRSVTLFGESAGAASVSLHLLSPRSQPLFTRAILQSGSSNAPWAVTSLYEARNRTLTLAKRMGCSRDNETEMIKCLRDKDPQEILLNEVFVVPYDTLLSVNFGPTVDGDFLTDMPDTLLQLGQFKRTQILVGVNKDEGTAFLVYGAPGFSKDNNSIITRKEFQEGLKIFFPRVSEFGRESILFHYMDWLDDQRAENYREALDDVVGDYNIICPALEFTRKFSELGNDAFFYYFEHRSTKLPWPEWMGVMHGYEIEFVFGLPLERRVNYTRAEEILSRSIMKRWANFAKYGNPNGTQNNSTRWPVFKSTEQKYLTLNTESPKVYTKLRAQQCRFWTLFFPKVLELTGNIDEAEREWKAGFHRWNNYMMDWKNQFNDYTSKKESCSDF
Cholinesterase (Equus caballus), sequence (P81908 whole entry): as above
Amyloid-beta precursor protein (Homo sapiens), sequence (P05067 whole entry): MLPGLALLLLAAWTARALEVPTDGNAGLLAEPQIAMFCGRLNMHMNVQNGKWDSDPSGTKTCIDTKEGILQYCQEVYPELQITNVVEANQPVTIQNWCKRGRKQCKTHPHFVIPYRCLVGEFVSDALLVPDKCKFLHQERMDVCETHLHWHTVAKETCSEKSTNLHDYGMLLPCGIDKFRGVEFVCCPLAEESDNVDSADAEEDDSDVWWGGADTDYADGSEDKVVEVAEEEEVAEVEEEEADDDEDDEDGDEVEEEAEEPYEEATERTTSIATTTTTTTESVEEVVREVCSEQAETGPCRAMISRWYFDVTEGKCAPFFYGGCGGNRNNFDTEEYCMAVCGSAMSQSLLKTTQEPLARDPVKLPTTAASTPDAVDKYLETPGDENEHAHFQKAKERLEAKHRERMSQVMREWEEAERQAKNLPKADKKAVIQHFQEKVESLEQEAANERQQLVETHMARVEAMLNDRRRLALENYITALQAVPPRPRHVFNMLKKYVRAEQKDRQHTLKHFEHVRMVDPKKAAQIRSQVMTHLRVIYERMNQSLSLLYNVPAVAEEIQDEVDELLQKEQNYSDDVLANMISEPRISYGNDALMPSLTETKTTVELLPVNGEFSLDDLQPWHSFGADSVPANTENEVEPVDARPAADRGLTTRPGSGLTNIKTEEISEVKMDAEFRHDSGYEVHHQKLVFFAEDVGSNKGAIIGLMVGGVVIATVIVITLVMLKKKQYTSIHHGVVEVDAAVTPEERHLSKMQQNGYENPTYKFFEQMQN
Acetylcholinesterase (AChE), sequence (O42275 whole entry): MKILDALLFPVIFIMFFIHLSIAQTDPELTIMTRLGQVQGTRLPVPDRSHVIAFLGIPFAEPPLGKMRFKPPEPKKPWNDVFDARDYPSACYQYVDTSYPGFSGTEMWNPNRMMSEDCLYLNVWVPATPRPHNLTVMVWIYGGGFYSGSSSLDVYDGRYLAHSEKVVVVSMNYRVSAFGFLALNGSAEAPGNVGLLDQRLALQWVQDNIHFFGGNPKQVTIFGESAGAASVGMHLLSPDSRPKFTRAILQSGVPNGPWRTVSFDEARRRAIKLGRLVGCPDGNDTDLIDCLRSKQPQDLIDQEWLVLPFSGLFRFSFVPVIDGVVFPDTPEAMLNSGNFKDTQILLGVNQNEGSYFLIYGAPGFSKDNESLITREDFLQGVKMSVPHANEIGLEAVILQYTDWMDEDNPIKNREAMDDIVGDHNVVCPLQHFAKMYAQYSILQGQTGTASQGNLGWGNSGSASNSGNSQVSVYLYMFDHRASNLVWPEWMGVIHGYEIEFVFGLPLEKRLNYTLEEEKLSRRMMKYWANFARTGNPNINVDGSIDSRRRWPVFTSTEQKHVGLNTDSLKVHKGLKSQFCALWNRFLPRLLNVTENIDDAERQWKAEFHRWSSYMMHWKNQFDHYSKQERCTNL

Row | SMILES | inhibition at 0.25 h, 25 µM [1] | IC50 (Cholinesterase) | Activity [2] | IC50 [3] | inhibition at 12.5 µM [4] | inhibition [10] | also measured
1 | CCN(CC)C(=O)Oc1cccc(/C=C/C(=O)c2ccccc2O)c1 | 16.9% | 4.8 µM | 1.3 µMequiv/µM | 1.8 µM | 38.1% |  | 
2 | COc1cc(/C=C/C(=O)CC(=O)/C=C/c2ccc(O)c(OC)c2)ccc1O |  |  |  |  |  |  | inhibition [5]: 73.4%; Activity [6]: 58.2%
3 | CN(C)C(=O)Oc1cccc(/C=C/C(=O)c2ccccc2OC(=O)N(C)C)c1 | 11.7% | 4.5 µM | 0.32 µMequiv/µM | 2.9 µM | 18.9% |  | 
4 | CCN(C)C(=O)Oc1cccc(/C=C/C(=O)c2ccccc2OC(=O)N(C)CC)c1 | 35.4% | 1.2 µM | 0.35 µMequiv/µM | 3.7 µM | 28.4% | 53.1% | Activity [7]: 50.7%; Activity [8]: 70.9%; Activity [9]: 49.7%; Activity [11]: inactive; Activity [12]: inactive; Activity [13]: inactive; viability at 10 µM (PC-12 [14]): 63.2%; viability at 1 µM (PC-12 [15]): 53.7%; Activity [16]: inactive; Papp at 100 ug/ml (in vitro): 23.1 ×10⁻⁶ cm/s
5 | COc1cc2c(cc1OC)C(=O)C(CC1CCN(Cc3ccccc3)CC1)C2 (stereo unspecified) |  |  |  |  |  |  | Activity [8]: 104%; Activity [9]: 54.1%
6 | O=C(/C=C/c1cccc(OC(=O)N(c2ccccc2)c2ccccc2)c1)c1ccccc1OC(=O)N(c1ccccc1)c1ccccc1 | 27.1% | 42.6 µM | 0.33 µMequiv/µM | 6.3 µM | 18.2% |  | 
7 | O=C(/C=C/c1cccc(OC(=O)N2CCOCC2)c1)c1ccccc1OC(=O)N1CCOCC1 | 20.8% | 2 µM | 0.32 µMequiv/µM | 5.2 µM | 20.9% | 49.2% | 
8 | CCN(C)C(=O)Oc1cccc([C@H](C)N(C)C)c1 [RIVASTIGMINE] |  |  |  |  |  |  | Activity [7]: 46.9%; Activity [8]: 71.6%; Activity [9]: 49.8%; Activity (Mus musculus [17]): Non-Toxic; Activity (Mus musculus [18]): 65.3%
9 | CON(C)C(=O)Oc1cccc(/C=C/C(=O)c2ccccc2OC(=O)N(C)OC)c1 | 45.4% | 1.5 µM | 0.32 µMequiv/µM | 4.6 µM | 10.3% | 49.9% | 
10 | O=C(/C=C/c1cccc(OC(=O)N(c2ccccc2)c2ccccc2)c1)c1ccccc1O | 18.9% | 56.2 µM | 1.1 µMequiv/µM | 4.9 µM | 18.2% |  | 
11 | O=C(/C=C/c1cccc(O)c1)c1ccccc1O | 23.3% |  | 2.6 µMequiv/µM | 1.1 µM | 28.1% | 70.6% | inhibition [19]: 28.9%
12 | O=C(/C=C/c1cccc(OC(=O)N2CCOCC2)c1)c1ccccc1O | 24.3% | 5.1 µM | 1.2 µMequiv/µM | 3.1 µM | 17.4% |  | 
13 | CON(C)C(=O)Oc1cccc(/C=C/C(=O)c2ccccc2O)c1 | 30.4% | 3.2 µM | 1.2 µMequiv/µM | 2.6 µM | 33.8% | 61.4% | 
14 | CCN(CC)C(=O)Oc1cccc(/C=C/C(=O)c2ccccc2OC(=O)N(CC)CC)c1 | 21.9% | 3.1 µM | 0.31 µMequiv/µM | 3.3 µM | 21.1% | 51.5% | 
15 | CN(C)C(=O)Oc1cccc(/C=C/C(=O)c2ccccc2O)c1 | 28.8% | 2.51 µM | 1.1 µMequiv/µM | 0.8 µM | 19.9% | 60.2% | 
